This is an account of results in ChEMBL document CHEMBL4251662, “Alkyl indole-based cannabinoid type 2 receptor tools: Exploration of linker and fluorophore attachment” (Eur J Med Chem, 2018).

Activity calls are given as the source filed them. No cut-off for these calls is given here.

For series [1], the target named is T1, Cannabinoid receptor 2 (Homo sapiens, UniProt P34972). Put plainly: Displacement of [3H]CP55,940 from N-terminal HA-tagged human CB2 receptor expressed in HEK293 cell membranes after 1 hr by microbeta scintillation counting method.
T1 sequence (P34972 whole entry): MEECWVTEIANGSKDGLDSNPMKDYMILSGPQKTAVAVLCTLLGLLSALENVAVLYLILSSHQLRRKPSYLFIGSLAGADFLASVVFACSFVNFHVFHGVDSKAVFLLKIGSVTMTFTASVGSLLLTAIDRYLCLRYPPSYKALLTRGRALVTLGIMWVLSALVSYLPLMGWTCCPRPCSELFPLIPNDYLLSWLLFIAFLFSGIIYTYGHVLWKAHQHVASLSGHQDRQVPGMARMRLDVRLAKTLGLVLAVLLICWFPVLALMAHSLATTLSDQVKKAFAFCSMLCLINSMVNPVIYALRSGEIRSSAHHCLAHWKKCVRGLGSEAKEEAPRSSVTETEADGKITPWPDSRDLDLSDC
The target in series [2] is T1, Cannabinoid receptor 2. In words: Displacement of [3H]CP55,940 from N-terminal HA-tagged human CB2 receptor expressed in HEK293 cell membranes at 10 uM after 1 hr by microbeta scintillation counting method relative to control. The procedure, abridged:
(§1)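 Single-point competition screen against [3H]CP55,940 in HEK293 cells over-expressing 3HA-tagged hCB2 or hCB1. Compounds giving more than 50% displacement went on to full concentration-response curves.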

Series [3] addresses T2, Cannabinoid receptor 1 (Homo sapiens, UniProt P21554). In words: Displacement of [3H]CP55,940 from N-terminal HA-tagged human CB1 receptor expressed in HEK293 cell membranes at 10 uM after 1 hr by microbeta scintillation counting method relative to control. The procedure, abridged: as §1
The target of series [4] is T2, Cannabinoid receptor 1. Put plainly: Displacement of [3H]CP55,940 from N-terminal HA-tagged human CB1 receptor expressed in HEK293 cell membranes after 1 hr by microbeta scintillation counting method.
Series [5] deals with HEK293. Put plainly: Effect on forskolin-stimulated cAMP level in HEK293 cells at 1 uM by BRET assay relative to control. Particulars: human, hek293, 1 µM. It counts as ADME, cell-based. The procedure, abridged:
(§2)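 Wild-type HEK293 cells lacking transfected receptor, tested at 10 µM and 1 µM. Forskolin-stimulated cAMP measured by BRET as a check that responses are receptor-mediated.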

Series [6] deals with T1, Cannabinoid receptor 2. In words: Agonist activity at N-terminal HA-tagged human CB2 receptor expressed in HEK293 cells transfected with YFP-Epac-RLuc assessed as decrease in forskolin-stimulated cAMP level by BRET assay relative to control. It counts as functional, cell-based. An outline of the steps: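 BRET cAMP biosensor read-out in HEK293 cells expressing HA-tagged human CB1 or CB2, with forskolin stimulation (5 µM). Concentration-response curves; area-under-curve values normalised to forskolin alone = 100% and basal = 0%. EC50 taken for agonists and IC50 for inverse agonists. Mean of at least three independent experiments, each point in duplicate.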
A general note: Changes in cAMP serve as a functional read-out for many G protein-coupled receptors.

Series [7] concerns the target T2, Cannabinoid receptor 1. In words: Agonist activity at N-terminal HA-tagged human CB1 receptor expressed in HEK293 cells transfected with YFP-Epac-RLuc assessed as decrease in forskolin-stimulated cAMP level at 10 uM by BRET assay. It is filed as functional, cell-based. The procedure, abridged: (§3)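 Single-concentration screen at 10 µM in CB receptor-expressing HEK293 cells, run with and without CP55,940 as reference agonist. Forskolin-stimulated cAMP read by BRET biosensor. A fall in cAMP is scored as agonism and a rise as inverse agonism.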

In series [8] the test system is HEK293. In words: Effect on forskolin-stimulated cAMP level in HEK293 cells at 10 uM by BRET assay relative to control. It counts as ADME, cell-based. Particulars: human, hek293, 10 µM. An outline of the steps: as §2
Series [9] concerns the target T1, Cannabinoid receptor 2. Put plainly: Agonist activity at N-terminal HA-tagged human CB2 receptor expressed in HEK293 cells transfected with YFP-Epac-RLuc assessed as decrease in forskolin-stimulated cAMP level at 10 uM by BRET assay. It counts as functional, cell-based. The procedure, abridged:
as §3

T2 sequence (P21554 whole entry): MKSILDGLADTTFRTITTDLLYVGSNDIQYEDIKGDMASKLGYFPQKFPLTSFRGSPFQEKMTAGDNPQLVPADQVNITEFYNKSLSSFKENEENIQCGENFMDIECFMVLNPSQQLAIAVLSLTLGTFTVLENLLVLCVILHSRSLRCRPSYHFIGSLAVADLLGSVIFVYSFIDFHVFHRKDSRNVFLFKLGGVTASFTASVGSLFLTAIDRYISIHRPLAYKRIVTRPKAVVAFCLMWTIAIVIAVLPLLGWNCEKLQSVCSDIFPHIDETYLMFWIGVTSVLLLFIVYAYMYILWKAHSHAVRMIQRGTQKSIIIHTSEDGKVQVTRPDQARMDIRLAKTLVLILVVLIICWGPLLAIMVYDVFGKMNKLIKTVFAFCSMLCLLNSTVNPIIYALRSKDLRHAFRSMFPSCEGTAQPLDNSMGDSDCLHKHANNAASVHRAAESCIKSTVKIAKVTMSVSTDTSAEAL

The Ki is the equilibrium dissociation constant of an inhibitor or competing ligand from its target. By inhibition is commonly meant the change of the read-out against control, counted positive when it falls. `COc1ccc(C(=O)c2cn(CCN3CCOCC3)c3ccc(OCC(=O)NCCCCCCCCN)cc23)cc1`: the inhibition constant (Ki) at Cannabinoid receptor 2 [1] (read-out: Ki) was more than 10 µM. The inhibition on Cannabinoid receptor 2 [2] and at Cannabinoid receptor 1 [3] was more than 50% each time.

With `O=C(CCCCCNC(=O)COc1ccc(/C=C/C2=[N+]3C(=Cc4ccc(-c5cccs5)n4[B-]3(F)F)C=C2)cc1)NCCOCCOCCNC(=O)COc1ccc2c(c1)c(C(=O)c1cccc3ccccc13)cn2CCN1CCOCC1`, the Ki on Cannabinoid receptor 2 [1] (read-out: Ki) is more than 10 µM.

With `COc1ccc(C(=O)c2cn(CCN3CCOCC3)c3ccc(OCC(=O)NCCOCCOCCNC(=O)CCCCCNC(=O)COc4ccc(/C=C/C5=[N+]6C(=Cc7ccc(-c8cccs8)n7[B-]6(F)F)C=C5)cc4)cc23)cc1`, on Cannabinoid receptor 2 [1] (read-out: Ki), the Ki was more than 10 µM.

Regarding `COc1ccc(C(=O)c2cn(CCN3CCOCC3)c3ccc(OCC(=O)NCCOCCOCCN)cc23)cc1`, the Ki on Cannabinoid receptor 2 [1] (read-out: Ki) was more than 10 µM. Further, the inhibition at Cannabinoid receptor 2 [2] and on Cannabinoid receptor 1 [3] was more than 50% in each case.

For `O=C(O)COc1ccc2c(c1)c(C(=O)c1cccc3ccccc13)cn2CCN1CCOCC1`, the Ki at Cannabinoid receptor 2 [1] (read-out: Ki) and at Cannabinoid receptor 1 [4] (read-out: Ki) was more than 10 µM in each case. The inhibition at Cannabinoid receptor 2 [2] and on Cannabinoid receptor 1 [3] was more than 50% throughout.

Take `O=C(CCCCCNC(=O)COc1ccc(/C=C/C2=[N+]3C(=Cc4ccc(-c5cccs5)n4[B-]3(F)F)C=C2)cc1)NCCCCCCCCNC(=O)COc1ccc2c(c1)c(C(=O)c1cccc3ccccc13)cn2CCN1CCOCC1`: the Ki entry at Cannabinoid receptor 2 [1] (hek293) is “Not Active”.

The term Emax denotes the greatest response seen or fitted, relative to the assay's reference. As for `CCCCCCC(C)(C)c1ccc([C@@H]2C[C@H](O)CC[C@H]2CCCO)c(O)c1` [CP-55940], the Activity in the series on HEK293 [5] was determined as 99.2%; in the series with HEK293 [8], 98%. In addition, the Emax at Cannabinoid receptor 2 [6] is 41%. Besides, the outcome at Cannabinoid receptor 1 [7] and at Cannabinoid receptor 2 [9] was Active.

Regarding `Cc1c(C(=O)c2cccc3ccccc23)c2cccc3c2n1[C@H](CN1CCOCC1)CO3` [WIN-552122], the Activity in the series on HEK293 [5] came out at 96.1%; in the series with HEK293 [8], 102.6%.

Take `COc1ccc(C(=O)c2cn(CCN3CCOCC3)c3ccc(OCC(=O)NC(C)(C)C(=O)NC(C)(C)C(=O)NCCNC(=O)CCCCCNC(=O)COc4ccc(/C=C/C5=[N+]6C(=Cc7ccc(-c8cccs8)n7[B-]6(F)F)C=C5)cc4)cc23)cc1`: on Cannabinoid receptor 2 [1] (read-out: Ki), the Ki was more than 10 µM.

On to `COc1ccc(C(=O)c2cn(CC3CCOCC3)c3ccc(OCC(=O)NC(C)(C)C(=O)NC(C)(C)C(=O)NCCNC(=O)CCCCCNC(=O)COc4ccc(/C=C/C5=[N+]6C(=Cc7ccc(-c8cccs8)n7[B-]6(F)F)C=C5)cc4)cc23)cc1`, for which the Ki at Cannabinoid receptor 2 [1] (read-out: Ki) is more than 10 µM.

For `COc1ccc(C(=O)c2cn(CCN3CCOCC3)c3ccc(OCC(=O)N[C@@H](C)C(=O)N[C@@H](C)C(=O)NCCN)cc23)cc1`, on Cannabinoid receptor 2 [1] (hek293), the Ki entry is on record as “Not Active”. The inhibition on Cannabinoid receptor 1 [3] is more than 50%.

As for `COc1ccc(C(=O)c2cn(CCN3CCOCC3)c3ccc(OCC(=O)NCCOCCOCCNC(C)=O)cc23)cc1`, the Ki on Cannabinoid receptor 2 [1] (read-out: Ki) was more than 10 µM. The inhibition at Cannabinoid receptor 2 [2] and on Cannabinoid receptor 1 [3] was more than 50% throughout.

As to `COc1ccc(C(=O)c2cn(CC3CCOCC3)c3ccc(OCCOCCOCCOCCNC(C)=O)cc23)cc1`, the Ki is more than 10 µM at Cannabinoid receptor 2 [1] (read-out: Ki) and “Not Active” at Cannabinoid receptor 1 [4] (hek293). Further, the inhibition on Cannabinoid receptor 2 [2] was more than 50%.

With `COc1ccc(C(=O)c2cn(CC3CCOC3)c3ccc(O)cc23)cc1` (stereo not given), the values for the Ki at Cannabinoid receptor 2 [1] (read-out: Ki) and on Cannabinoid receptor 1 [4] (hek293) were more than 10 µM and “Not Active”, respectively. For the same molecule, the inhibition at Cannabinoid receptor 2 [2] is more than 50%.

Consider `COc1ccc(C(=O)c2cn(CCN3CCOCC3)c3ccc(OCCCCCCC(=O)NCCOCCOCCNC(=O)CCCCCNC(=O)COc4ccc(/C=C/C5=[N+]6C(=Cc7ccc(-c8cccs8)n7[B-]6(F)F)C=C5)cc4)cc23)cc1`, for which the Ki at Cannabinoid receptor 2 [1] (read-out: Ki) and on Cannabinoid receptor 1 [4] (read-out: Ki) was more than 10 µM in each case.

Consider `NCCCCCCCCNC(=O)COc1ccc2c(c1)c(C(=O)c1cccc3ccccc13)cn2CCN1CCOCC1`, for which the inhibitory constant (Ki) on Cannabinoid receptor 2 [1] (read-out: Ki) is more than 10 µM. Further, the inhibition at Cannabinoid receptor 2 [2] and at Cannabinoid receptor 1 [3] was more than 50% in each case.

For `COc1ccc(C(=O)c2cn(CCN3CCOCC3)c3cc(O)ccc23)cc1`, the inhibitory constant (Ki) is more than 10 µM at Cannabinoid receptor 2 [1] (read-out: Ki) and “Not Active” on Cannabinoid receptor 1 [4] (hek293). Besides, on Cannabinoid receptor 2 [2], the inhibition is more than 50%.

In the case of `COc1ccc(C(=O)c2cn(CCN3CCOCC3)c3ccc(OCC(=O)NCCCCCCCCNC(=O)CCCCCNC(=O)COc4ccc(/C=C/C5=[N+]6C(=Cc7ccc(-c8cccs8)n7[B-]6(F)F)C=C5)cc4)cc23)cc1`, the Ki entry at Cannabinoid receptor 2 [1] (hek293) is given as “Not Active”.

As for `C[C@H](NC(=O)COc1ccc2c(c1)c(C(=O)c1cccc3ccccc13)cn2CCN1CCOCC1)C(=O)N[C@@H](C)C(=O)NCCN`, the Ki entry at Cannabinoid receptor 2 [1] (hek293) is reported as “Not Active”. This molecule had an inhibition at Cannabinoid receptor 1 [3] of more than 50%.

For the molecule `COc1ccc(C(=O)c2cn(CC3CCOCC3)c3ccc(OCC(=O)N[C@@H](C)C(=O)N[C@@H](C)C(=O)NCCN)cc23)cc1`, the Ki entry at Cannabinoid receptor 2 [1] (hek293) is on record as “Not Active”. This molecule gave an inhibition at Cannabinoid receptor 1 [3] of more than 50%.

Take `COc1ccc(C(=O)c2cn(CCN3CCOCC3)c3ccc(OCCCCC(=O)NCCOCCOCCNC(=O)CCCCCNC(=O)COc4ccc(/C=C/C5=[N+]6C(=Cc7ccc(-c8cccs8)n7[B-]6(F)F)C=C5)cc4)cc23)cc1`: the Ki at Cannabinoid receptor 2 [1] (read-out: Ki) and at Cannabinoid receptor 1 [4] (read-out: Ki) was more than 10 µM each time.

`COc1ccc(C(=O)c2cn(CCN3CCOCC3)c3ccc(OCC(=O)O)cc23)cc1`: the Ki on Cannabinoid receptor 2 [1] (read-out: Ki) and on Cannabinoid receptor 1 [4] (read-out: Ki) was more than 10 µM in each case. Moreover, the inhibition at Cannabinoid receptor 2 [2] and on Cannabinoid receptor 1 [3] was more than 50% throughout.

Regarding `CC(C)(NC(=O)COc1ccc2c(c1)c(C(=O)c1cccc3ccccc13)cn2CCN1CCOCC1)C(=O)NC(C)(C)C(=O)NCCNC(=O)CCCCCNC(=O)COc1ccc(/C=C/C2=[N+]3C(=Cc4ccc(-c5cccs5)n4[B-]3(F)F)C=C2)cc1`, at Cannabinoid receptor 2 [1] (read-out: Ki), the Ki was more than 10 µM.

As to `COc1ccc(C(=O)c2cn(CC3CCOCC3)c3c(OCCCCC(=O)NCCOCCOCCNC(C)=O)cccc23)cc1`, the Ki at Cannabinoid receptor 2 [1] (read-out: Ki) and at Cannabinoid receptor 1 [4] (read-out: Ki) was more than 10 µM throughout. Further, the inhibition on Cannabinoid receptor 2 [2] and on Cannabinoid receptor 1 [3] was more than 50% throughout.

On to `NCCOCCOCCNC(=O)COc1ccc2c(c1)c(C(=O)c1cccc3ccccc13)cn2CCN1CCOCC1`, for which the Ki on Cannabinoid receptor 2 [1] (read-out: Ki) is more than 10 µM. Besides, the inhibition on Cannabinoid receptor 2 [2] and on Cannabinoid receptor 1 [3] was more than 50% throughout.
